Assay results from ChEMBL document CHEMBL5150070, “Tricyclic SpiroLactams Kill Mycobacteria In Vitro and In Vivo by Inhibiting Type II NADH Dehydrogenases” (J Med Chem, 2022).

Legend:
[1] = tested on: Mycobacterium tuberculosis; assay: Bactericidal activity against Non-replicating Mycobacterium tuberculosis ss18b-lux model assessed as decrease in luminescence at 10 to 10000 nM; type: functional, organism-based; details: dose 10-10000 nM, TDE = time-dependent effect
Procedure, shortened: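 Non-replicating streptomycin-starved 18b-lux (14-day starvation) diluted to OD600 0.15 in white 96-well plates with compound and incubated at 37°C. Luminescence read on days 1, 2, 5 and 7 and expressed relative to no-antibiotic controls (n ≥ 3).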

[2] = tested on: Mycobacterium tuberculosis; assay: Antimycobacterial activity against Mycobacterium tuberculosis H37Rv infected in human A-THP1 macrophages assessed as viability of infected macrophages incubated for 96 hrs by fluorescence microplate assay; type: functional, organism-based
Procedure, shortened: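 THP-1 cells differentiated with 50 ng/mL PMA for 72 h, infected with log-phase H37Rv (MOI 10, 2 h), and extracellular bacteria killed with 50 µg/mL amikacin for 1 h. Cells detached and seeded at 5×10⁵/mL in RPMI-10% FBS with PMA onto pre-dispensed compound, 96 h at 37°C, 5% CO₂. Macrophage viability by 0.05% resazurin fluorescence.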

[3] = tested on: Mycobacterium tuberculosis; assay: Bactericidal activity against Non-replicating Mycobacterium tuberculosis ss18b-lux assessed as decrease in colony forming unit measured at 0.6 uM after 1 weeks; type: functional
Procedure, shortened: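 Streptomycin-dependent 18b-lux starved of streptomycin for 14 days (OD600 reset to 0.2 on days 7 and 13) to become non-replicating. Diluted to OD600 0.15 on dispensed compound and held at 37°C. On day 7, active wells plated on 7H11-OADC with 50 µg/mL streptomycin and incubated up to 8 weeks for cfu.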

For CO[C@H]1/C=C/O[C@@]2(C)Oc3c(C)c(O)c4c(O)c(c(/C=N/N5CCN(C)CC5)c(O)c4c3C2=O)NC(=O)/C(C)=C\C=C\[C@H](C)[C@H](O)[C@@H](C)[C@@H](O)[C@@H](C)[C@H](OC(C)=O)[C@@H]1C [RIFAMPIN], the Activity [1] was “Tde”, the IC50 [2] was 91 nM and the Activity [3] was 1 log10CFU.
